ChEMBL document CHEMBL4177753, “Structural Modification of Natural Product Ganomycin I Leading to Discovery of a α-Glucosidase and HMG-CoA Reductase Dual Inhibitor Improving Obesity and Metabolic Dysfunction in Vivo” (J Med Chem, 2018)
Activity calls are given as the source filed them.

Legend:
Mus musculus [1] = experiment: Hypoglycemic activity in ob/ob mouse assessed as decrease in fasting blood glucose levels administered daily via oral gavage for 28 days; assay type: functional, organism-based
Outline: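 Male ob/ob mice, n = 10 per group, daily gavage at 0.3, 1.0 or 3.0 mg/kg in soybean vehicle. Fasting and free-diet blood glucose and HbA1c measured.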

Mus musculus [2] = experiment: Hypolipidemic activity in antibiotic-treated ob/ob mouse assessed as decrease in hepatic total cholesterol levels at 3 mg/kg administered daily via oral gavage for 3 weeks; assay type: functional, organism-based
Outline: (§1)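 Male ob/ob mice pretreated three weeks with ampicillin (1 g/L), vancomycin, neomycin, gentamycin and erythromycin. Groups of n = 8 given 3.0 mg/kg/day orally in soybean vehicle versus vehicle. Plasma and hepatic lipids, fasting glucose, OGTT (glucose 2 g/kg after overnight fast) and HbA1c measured.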

Lachnospiraceae = experiment: Increase in Lachnospiraceae levels in cecum of ob/ob mouse at 1 to 3 mg/kg administered daily via oral gavage for 31 days by 16S rRNA gene high-throughput sequencing method; assay type: functional, organism-based
Outline: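 Caecum contents (about 150 mg) from ob/ob mice given 1.0 or 3.0 mg/kg by gavage; DNA extracted, 16S rRNA gene V3-V4 region amplified and sequenced on Illumina HiSeq PE250; community compared with vehicle group by NMDS/MRPP and LEfSe.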

Fusobacterium = experiment: Decrease in Fusobacterium levels in cecum of ob/ob mouse at 3 mg/kg administered daily via oral gavage for 31 days by 16S rRNA gene high-throughput sequencing method; assay type: functional, organism-based
Outline: (§2)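 Male ob/ob mice dosed daily by gavage at 1.0 or 3.0 mg/kg, compared with vehicle group. DNA extracted from about 150 mg caecum contents. 16S rRNA V3–V4 region amplified and sequenced on Illumina HiSeq PE250. Community compared by NMDS/MRPP; discriminant taxa identified by LEfSe.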

Mus musculus [3] = experiment: Hypolipidemic activity in antibiotic-treated ob/ob mouse assessed as decrease in hepatic LDL-C levels at 3 mg/kg administered daily via oral gavage for 3 weeks; assay type: functional, organism-based; outline: as §1
Mus musculus [4] = experiment: Reduction of plasma LPS levels in antibiotic-treated ob/ob mouse at 3 mg/kg administered daily via oral gavage for 3 weeks by ELISA; assay type: functional, organism-based
Outline: (§3)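 Male ob/ob mice treated daily by gavage (soybean vehicle); plasma LPS and TNF-α quantified by ELISA kits. For antibiotic groups, ob/ob mice first received an oral antibiotic cocktail (ampicillin 1 g/L, vancomycin, neomycin, gentamycin, erythromycin) for three weeks, then 3.0 mg/kg/day; n = 8 per group.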

Mus musculus [5] = experiment: Hypolipidemic activity in ob/ob mouse assessed as decrease in serum AST levels at 0.3 to 3 mg/kg administered daily via oral gavage for 31 days; assay type: functional, organism-based
Mus musculus [6] = experiment: Upregulation of Il10 mRNA expression in ob/ob mouse ileum at 3 mg/kg administered daily via oral gavage for 31 days by RNA-seq analysis; assay type: functional, organism-based
Mus musculus [7] = experiment: Toxicity in C57BL/6J mouse assessed as effect on free diet blood glucose levels at 30 mg/kg administered daily via oral gavage for 3 months; assay type: organism-based; conditions: in vivo
Outline: (§4)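 Long-term safety study in C57BL/6J mice, 20 male and 20 female, sorted by gender, blood glucose and body weight into four groups (n = 10 each). Treated groups of each sex got 30.0 mg/kg daily by oral gavage in soybean vehicle. Vehicle groups got an equal volume of soybean. Dosing ran three months, with behavior, survival, body weight, blood glucose, liver function and organ coefficients recorded.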

Mus musculus [8] = experiment: Reduction of plasma TNF-alpha levels in ob/ob mouse at 3 mg/kg administered daily via oral gavage for 31 days by ELISA relative to vehicle-treated control; assay type: functional, organism-based; outline: as §3
Mus musculus [9] = experiment: Toxicity in C57BL/6J mouse assessed as effect on organ coefficients at 30 mg/kg administered daily via oral gavage for 3 months; assay type: organism-based; conditions: in vivo; outline: as §4
Mus musculus [10] = experiment: Reduction of plasma LPS levels in ob/ob mouse at 3 mg/kg administered daily via oral gavage for 31 days by ELISA relative to vehicle-treated control; assay type: functional; set-up: scale not given: the % may be the effect or the level left; outline: as §3
[11] = Tmax in Sprague-Dawley rat at 2 mg/kg, po; assay type: ADME, organism-based; conditions: in vivo
Outline: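 Six male Sprague-Dawley rats (0.21–0.23 kg) dosed orally at 2.0 mg/kg; blood from orbital vein at 0–16 h into heparinized tubes; plasma protein precipitated with methanol plus internal standard. Quantified by UPLC–Q-TOF MS, ESI positive, single ion monitoring (m/z 367.2637); linear range 0.54–107 ng/ml.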

Alistipes = experiment: Decrease in Alistipes levels in cecum of ob/ob mouse at 3 mg/kg administered daily via oral gavage for 31 days by 16S rRNA gene high-throughput sequencing method; assay type: functional, organism-based; outline: as §2
Betaproteobacteria = experiment: Decrease in Betaproteobacteria levels in cecum of ob/ob mouse at 1 to 3 mg/kg administered daily via oral gavage for 31 days by 16S rRNA gene high-throughput sequencing method; assay type: functional, organism-based; outline: as §2
Mus musculus [12] = experiment: Hypolipidemic activity in ob/ob mouse assessed as decrease in plasma triglyceride levels at 3 mg/kg administered daily via oral gavage for 31 days relative to vehicle-treated control; assay type: functional; set-up: scale not given: the % may be the effect or the level left
Mus musculus [13] = experiment: Decrease in nitrate levels in ob/ob mouse colonic lumen at 3 mg/kg administered daily via oral gavage for 31 days by Griess assay; assay type: functional, organism-based
Outline: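 Male ob/ob mice dosed daily by gavage in soybean vehicle. Nitrate measured in intestinal contents by Griess assay.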

Mus musculus [14] = experiment: Hypolipidemic activity in antibiotic-treated ob/ob mouse assessed as decrease in hepatic free fatty acid levels at 3 mg/kg administered daily via oral gavage for 3 weeks; assay type: functional, organism-based; outline: as §1
Mus musculus [15] = experiment: Hypolipidemic activity in ob/ob mouse assessed as decrease in fat deposition in liver at 3 mg/kg administered daily via oral gavage for 31 days by […] staining-based microscopic method; assay type: functional, organism-based
Outline: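 Male ob/ob mice dosed by gavage (soybean vehicle); liver and abdominal white adipose tissue fixed in 10% formaldehyde-PBS pH 7.4, paraffin-embedded, sectioned, stained with H&E, Oil Red O or sirius red, and examined by light microscopy.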

Mus musculus [16] = experiment: Antiobesity activity in ob/ob mouse assessed as reduction in absolute fat mass at 3 mg/kg administered daily via oral gavage for 31 days; assay type: functional, organism-based
Outline: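 Male ob/ob mice, n = 10 per group, grouped by blood glucose and body weight. Daily gavage at 0.3, 1.0 or 3.0 mg/kg in soybean vehicle, with soybean vehicle controls and C57BL/6J controls. Body weight, cumulative food intake, LEE index, fat mass and lean mass recorded. Mean ± SEM, one-way ANOVA with Tukey test.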

Mus musculus [17] = experiment: Hypolipidemic activity in C57BL/6J DIO mouse assessed as decrease in plasma triglyceride levels at 0.3 to 3 mg/kg administered daily via oral gavage for 5 weeks; assay type: functional, organism-based
Outline: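 High-fat-diet male C57BL/6J mice, n = 8 per group, daily gavage at 0.3–3.0 mg/kg in soybean vehicle for 5 weeks. Serum total cholesterol, triglycerides and free fatty acids measured.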

Mus musculus [18] = experiment: Hypolipidemic activity in ob/ob mouse assessed as decrease in plasma LDL-C levels at 1 mg/kg administered daily via oral gavage for 31 days relative to vehicle-treated control; assay type: functional; set-up: scale not given: the % may be the effect or the level left
Mus musculus [19] = experiment: Hypolipidemic activity in antibiotic-treated ob/ob mouse assessed as decrease in plasma free fatty acid levels at 3 mg/kg administered daily via oral gavage for 3 weeks; assay type: functional, organism-based; outline: as §1
Alphaproteobacteria = experiment: Decrease in Alphaproteobacteria levels in cecum of ob/ob mouse at 1 to 3 mg/kg administered daily via oral gavage for 31 days by 16S rRNA gene high-throughput sequencing method; assay type: functional, organism-based; outline: as §2
Mus musculus [20] = experiment: Toxicity in C57BL/6J mouse assessed as effect on behavior at 30 mg/kg administered daily via oral gavage for 3 months; assay type: organism-based; conditions: in vivo; outline: as §4

CC(C)=CCC/C(C)=C/CCC1=C[C@H](c2ccc(C(C)(C)C)cc2)OC1=O
7 h: Tmax [11]
47%: Activity (Mus musculus [12])
40.9%: Activity (Mus musculus [10])
active: Activity (Mus musculus [1]) Dose-dependent effect | Activity (Lachnospiraceae) | Activity (Fusobacterium) | Activity (Mus musculus [5]) | Activity (Mus musculus [6]) | Activity (Mus musculus [8]) | Activity (Alistipes) | Activity (Betaproteobacteria) | Activity (Mus musculus [13]) | Activity (Mus musculus [15]) | Activity (Mus musculus [16]) | Activity (Mus musculus [17]) | Activity (Alphaproteobacteria)
Non-Toxic: Activity (Mus musculus [7]) | Activity (Mus musculus [9]) | Activity (Mus musculus [20])
inactive: Activity (Mus musculus [2]) | Activity (Mus musculus [3]) | Activity (Mus musculus [4]) | Activity (Mus musculus [14]) | Activity (Mus musculus [19])
43%: Activity (Mus musculus [18])
